Activity calls are given as the source filed them. The calls are words filed in the database; no cut-off is given here. Where a SMILES comes first, the peptide text is derived from it. [ ]: non-standard residue; d: D form. ξ: configuration not given here. Dmt = Cc1cc(O)cc(C)c1C[C@H](N)C(=O)O; NMeY = CN[CH](Cc1ccc(O)cc1)C(=O)O; Tic = O=C(O)[CH]1Cc2ccccc2CN1; ξTic = O=C(O)C1Cc2ccccc2CN1
Legend:
[1] = molecular target: Delta-type opioid receptor (Mus musculus) (UniProt P32300); settings: Vas deferens
Delta-type opioid receptor (Mus musculus), sequence (P32300 whole entry): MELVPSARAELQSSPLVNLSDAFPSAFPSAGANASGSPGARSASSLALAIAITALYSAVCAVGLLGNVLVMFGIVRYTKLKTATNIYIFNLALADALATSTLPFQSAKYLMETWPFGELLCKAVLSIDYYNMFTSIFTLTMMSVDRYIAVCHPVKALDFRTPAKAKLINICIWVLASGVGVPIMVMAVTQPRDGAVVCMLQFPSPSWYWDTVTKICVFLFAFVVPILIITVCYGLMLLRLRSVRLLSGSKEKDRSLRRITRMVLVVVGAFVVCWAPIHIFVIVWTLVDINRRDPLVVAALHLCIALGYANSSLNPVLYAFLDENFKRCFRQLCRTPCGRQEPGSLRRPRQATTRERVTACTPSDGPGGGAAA

[2] = system: Delta-type opioid receptor; assay: GPI/MVD ratio is based on Ke (antilog of pA2 value of antagonistic activity of compound for delta opioid receptor) and IC50 values; assay type: functional
[3] = molecular target: Mu-type opioid receptor (Cavia porcellus) (UniProt P97266); assay: Antagonist activity against Opioid receptor mu 1 in guinea pig ileum assay; '-' indicates inactive; assay type: functional, tissue-based
Mu-type opioid receptor (Cavia porcellus), sequence (P97266 whole entry): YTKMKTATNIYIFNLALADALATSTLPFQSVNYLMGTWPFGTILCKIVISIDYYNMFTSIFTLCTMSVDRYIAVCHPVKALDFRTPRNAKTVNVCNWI
Procedure, shortened: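 Electrically stimulated mouse vas deferens or guinea pig ileum strips in Krebs' solution; agonist concentration–response curves run without and with rising antagonist concentrations; pA2 by Schild (Arunlakshana–Schild) analysis.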

[4] = molecular target: Opioid receptors; mu & delta (Rattus norvegicus) (UniProt P33533+P33535); assay: Ratio of the affinity for delta and mu opioid receptors (Ki mu/Ki delta) shows delta opioid receptor selectivity; assay type: protein assay
Opioid receptors; mu & delta (Rattus norvegicus), sequence (P33533 whole entry, looked up): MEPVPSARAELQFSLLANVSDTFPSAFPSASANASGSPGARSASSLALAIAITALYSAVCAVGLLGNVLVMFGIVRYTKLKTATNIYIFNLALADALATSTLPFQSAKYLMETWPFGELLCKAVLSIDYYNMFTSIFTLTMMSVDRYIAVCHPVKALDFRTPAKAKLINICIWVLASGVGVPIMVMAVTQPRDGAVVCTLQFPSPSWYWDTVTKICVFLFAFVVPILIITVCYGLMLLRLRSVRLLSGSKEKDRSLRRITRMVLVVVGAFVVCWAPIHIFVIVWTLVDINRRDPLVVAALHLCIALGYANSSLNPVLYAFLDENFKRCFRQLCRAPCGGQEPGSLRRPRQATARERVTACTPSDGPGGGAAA
Opioid receptors; mu & delta (Rattus norvegicus), sequence (P33535 whole entry, looked up): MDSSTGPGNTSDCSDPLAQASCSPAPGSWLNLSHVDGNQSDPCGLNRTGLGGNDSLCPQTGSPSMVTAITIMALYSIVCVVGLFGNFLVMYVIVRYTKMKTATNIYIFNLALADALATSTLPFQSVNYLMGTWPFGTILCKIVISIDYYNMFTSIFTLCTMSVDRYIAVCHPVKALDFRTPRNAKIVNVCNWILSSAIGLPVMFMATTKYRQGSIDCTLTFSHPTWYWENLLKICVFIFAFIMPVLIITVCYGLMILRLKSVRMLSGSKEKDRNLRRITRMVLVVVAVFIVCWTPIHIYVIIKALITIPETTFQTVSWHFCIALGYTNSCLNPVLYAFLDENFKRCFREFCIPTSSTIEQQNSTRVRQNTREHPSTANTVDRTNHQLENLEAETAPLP

Mu-type opioid receptor [5] = molecular target: T1, Mu-type opioid receptor (Cavia porcellus, UniProt P97266); assay: Inhibitory activity against Opioid receptor mu 1 in an in vitro guinea pig ileum assay; assay type: tissue-based
T1 sequence (P97266 whole entry): as the sequence (P97266 whole entry) above

[6] = molecular target: T2, Delta-type opioid receptor (Rattus norvegicus, UniProt P33533); assay: Agonist activity for Opioid receptor delta 1; assay type: functional
T2 sequence (P33533 whole entry): as the sequence (P33533 whole entry, looked up) above

[7] = molecular target: T2, Delta-type opioid receptor; assay: Binding affinity for Opioid receptor delta 1 by displacement of [3H]- DPDPE
Procedure, shortened: (§1)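 Rat brain (Sprague–Dawley, minus cerebellum) synaptosomal membranes, preincubated to strip endogenous opioids. Equilibrium displacement of [3H]DPDPE (δ) or [3H]DAGO (μ); nonspecific binding defined with 2 μM unlabeled ligand. Peptides spanned 3–4 log units.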

Mu-type opioid receptor [8] = molecular target: Mu-type opioid receptor (Rattus norvegicus, UniProt P33535); assay: Binding affinity for Opioid receptor mu 1 by displacement of [3H]- DAGO
Mu-type opioid receptor (Rattus norvegicus, UniProt P33535), sequence (P33535 whole entry): as the sequence (P33535 whole entry, looked up) above
Procedure, shortened: as §1, with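 “units. Duplicates, ≥3 membrane preparations; Ki by Cheng–Prusoff; mean ± SEM, n = independent preparations.” for “units.”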

[9] = molecular target: Delta-type opioid receptor (Mus musculus, UniProt P32300); assay: Antagonist activity against Opioid receptor delta 1 in mouse vas deferens assay
Delta-type opioid receptor (Mus musculus, UniProt P32300), sequence (P32300 whole entry): as the sequence (P32300 whole entry) above

[10] = molecular target: Delta-type opioid receptor (Mus musculus) (UniProt P32300); settings: Vas deferens; remark: listed apart in the source
Mu-type opioid receptor [11] = molecular target: T1, Mu-type opioid receptor; assay: Inhibitory activity against Opioid receptor mu 1 in an in vitro guinea pig ileum assay; '-' indicates inactive; assay type: tissue-based
Mu-type opioid receptor [12] = molecular target: T1, Mu-type opioid receptor; assay: Antagonist activity against Opioid receptor mu 1 iin a guinea pig ileum assay
[13] = molecular target: Mu-type opioid receptor (Cavia porcellus) (UniProt P97266); settings: Ileum

SMILES	Ratio [2]	pA2 [3]	Ratio [4]	IC50 (Mu-type opioid receptor [5]) [nM]	Ki [7] [nM]	Ki (Mu-type opioid receptor [8]) [nM]	Kb [9] [nM]	other results
Cc1cc(O)cc(C)c1C[C@H](N)C(=O)N1Cc2ccccc2C[C@H]1C(=O)NC(C)C(=O)O (some centres undefined)	> 2500	inactive	20400					pA2 [1]: 8.4
Cc1cc(O)cc(C)c1C[C@H](N)C(=O)N1Cc2ccccc2C[C@H]1C(=O)N[C@@H](C)C(=O)O				> 10000				
CC(C)[C@H](NC(=O)[C@H](CC(=O)O)NC(=O)[C@H](Cc1ccccc1)NC(=O)[C@@H](C)NC(=O)[C@@H](N)Cc1ccc(O)cc1)C(=O)N[C@H](C(=O)NCC(N)=O)C(C)C [DELTORPHIN C]								IC50 [6]: 0.54 nM
CNC(Cc1ccc(O)cc1)C(=O)N1Cc2ccccc2CC1C(=O)O (centres undefined) (H-[NMeY]-[Tic]-OH; configuration not given here)			166		74.7	12400		
CN[C@@H](Cc1c(C)cc(O)cc1C)C(=O)N1Cc2ccccc2CC1C(N)=O (some centres undefined)	> 4550		2490	> 10000	0.383	955	2.51	
CN[C@H](Cc1c(C)cc(O)cc1C)C(=O)N1Cc2ccccc2CC1C(N)=O (some centres undefined)		inactive	119		11.2	1330		pA2 [10]: inactive; IC50 (Mu-type opioid receptor [11]): Not Active
Cc1cc(O)cc(C)c1C[C@H](N)C(=O)N1Cc2ccccc2C[C@H]1C(=O)O		inactive		> 10000				pA2 [1]: 8.2
CN[C@H](Cc1c(C)cc(O)cc1C)C(=O)N1Cc2ccccc2C[C@H]1C(=O)N[C@@H](C)C(=O)O			181		106	19200		
CN[C@@H](Cc1c(C)cc(O)cc1C)C(=O)N1Cc2ccccc2C[C@H]1C(=O)N[C@@H](C)C(=O)O	> 7100	inactive	43000	> 10000	0.136	5850	1.58	
Cc1cc(O)cc(C)c1C[C@@H](N)C(=O)N1Cc2ccccc2C[C@H]1C(=O)N[C@@H](C)C(=O)O	> 88	inactive	197	> 10000	13	2560		pA2 [1]: 6.9
Cc1cc(O)cc(C)c1C[C@@H](C(=O)N1Cc2ccccc2CC1C(N)=O)N(C)C (some centres undefined)	4500		1660		0.309	511	0.126	IC50 (Mu-type opioid receptor [11]): Not Active; Kb (Mu-type opioid receptor [12]): 501 nM
CN[C@@H](Cc1c(C)cc(O)cc1C)C(=O)N1Cc2ccccc2CC1C(=O)O (some centres undefined)	> 3570	inactive	1870	> 10000	0.203	379	3.16	
Cc1cc(O)cc(C)c1CC(N)C(=O)N1Cc2ccccc2C[C@H]1C(=O)O (single isomer, unassigned)		inactive				11000		pA2 [10]: inactive; IC50 (Mu-type opioid receptor [11]): Not Active
Cc1cc(O)cc(C)c1C[C@H](C(=O)N1Cc2ccccc2CC1C(=O)O)N(C)C (some centres undefined)	> 4200	inactive	2280	> 10000	5.74	13100	2.51	
N[C@@H](Cc1ccc(O)cc1)C(=O)N1Cc2ccccc2C[C@H]1C(=O)O (H-Tyr-[Tic]-OH)			148		192	28400		
Oc1ccc2c3c1O[C@H]1c4[nH]c5ccccc5c4C[C@@]4(O)[C@@H](C2)N(CC2CC2)CC[C@]314 [NALTRINDOLE]	76							pA2 [1]: 9.2; IC50 (Mu-type opioid receptor [11]): Not Active; pA2 [13]: 7.3
Cc1cc(O)cc(C)c1CC(C)C(=O)N1Cc2ccccc2CC1C(=O)O (centres undefined)			55		1300	71400		
Cc1cc(O)cc(C)c1C[C@@H](C(=O)N1Cc2ccccc2C[C@H]1C(=O)N[C@@H](C)C(=O)O)N(C)C	7180		20000		0.0755	1520	0.251	IC50 (Mu-type opioid receptor [11]): Not Active; Kb (Mu-type opioid receptor [12]): 1580 nM
CN(C)[C@@H](Cc1ccc(O)cc1)C(=O)N1Cc2ccccc2CC1C(=O)O (some centres undefined)			265		43.5	11500		
CN[C@H](Cc1c(C)cc(O)cc1C)C(=O)N1Cc2ccccc2CC1C(=O)O (some centres undefined)	> 71	inactive	628	> 10000	3.19	2000	158	
Cc1cc(O)cc(C)c1C[C@@H](C(=O)N1Cc2ccccc2CC1C(=O)O)N(C)C (some centres undefined)	5640		20600		0.118	2440	0.398	IC50 (Mu-type opioid receptor [11]): Not Active; Kb (Mu-type opioid receptor [12]): 1580 nM
Cc1cc(O)cc(C)c1C[C@H](N)C(=O)N1Cc2ccccc2CC1C(N)=O (some centres undefined) (H-[Dmt]-[ξTic]-NH2)					1.22			
Cc1cc(O)cc(C)c1C[C@H](C(=O)N1Cc2ccccc2C[C@H]1C(=O)N[C@@H](C)C(=O)O)N(C)C			176		108	19000		
